Data published in ChEMBL document CHEMBL1158761, “Globosumones A-C, cytotoxic orsellinic acid esters from the Sonoran desert endophytic fungus Chaetomium globosum” (J Nat Prod, 2005).
pIC50: −log10 of the molar value. Calls of active or inactive are those of the source. The calls are words filed in the database; no cut-off is given here.

Columns and labels:
[1] = system: NCI-H460; test: Cytotoxicity against human NCI-H460 cells by MTT assay; assay type: functional, cell-based
In short: (§1)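 Cells were exposed to samples dissolved in DMSO for 72 h in RPMI-1640 medium with 10% fetal bovine serum. Inhibition of proliferation was read by the tetrazolium-based colorimetric MTT viability assay. The panel comprised NCI-H460 lung, MCF-7 breast, SF-268 glioma and MIA Pa Ca-2 pancreatic carcinoma lines, plus normal primary WI-38 fibroblasts.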

[2] = Cytotoxicity against human WI38 cells; assay type: cell-based; settings: WI-38; in short: as §1
[3] = system: MCF7; test: Cytotoxicity against human MCF7 cells by MTT assay; assay type: functional, cell-based; in short: as §1
[4] = system: SF-268; test: Cytotoxicity against human SF268 cells; assay type: functional, cell-based; in short: as §1
[5] = system: MIA PaCa-2; test: Cytotoxicity against human MIAPaCa2 cells; assay type: functional, cell-based; in short: as §1
[6] = Cytotoxicity against human WI38 cells at 10 ug/mL; assay type: cell-based; settings: wi-38
[7] = system: SF-268; test: Cytotoxicity against human SF268 cells at 10 ug/mL; assay type: functional, cell-based
[8] = system: MIA PaCa-2; test: Cytotoxicity against human MIAPaCa2 cells at 10 ug/mL; assay type: functional, cell-based
[9] = system: NCI-H460; test: Cytotoxicity against human NCI-H460 cells at 10 ug/mL by MTT assay; assay type: functional, cell-based
[10] = system: MCF7; test: Cytotoxicity against human MCF7 cells at 10 ug/mL by MTT assay; assay type: functional, cell-based

COc1cccc2c1C(=O)c1c(O)c3c(c(O)c1C2=O)C[C@@](O)(C(=O)CO)C[C@@H]3O[C@H]1C[C@H](N)[C@H](O)[C@H](C)O1 [DOXORUBICIN]
pIC50 [1]: 8.00 | pIC50 [2]: 6.52

C/C=C/C(=O)COC(=O)c1c(C)cc(O)cc1O [GLOBOSUMONE A]
pIC50 [1]: 5.19 | pIC50 [3]: 4.67 | pIC50 [2]: 4.89 | pIC50 [4]: 5.06 | pIC50 [5]: 4.97

Cc1cc(O)cc(O)c1C(=O)OCC(=O)C[C@H](C)O [GLOBOSUMONE B]
pIC50 [1]: 4.61 | pIC50 [3]: 4.66 | pIC50 [2]: 4.85 | pIC50 [4]: 4.54 | pIC50 [5]: 4.52

Cc1cc(O)cc(O)c1C(=O)OCC(=O)[C@@H](O)[C@H](C)O [GLOBOSUMONE C]
Activity [6]: Not Active | Activity [7]: inactive | Activity [8]: inactive | Activity [9]: inactive | Activity [10]: inactive

Cc1cc(O)cc(O)c1C(=O)O [ORSELLINIC ACID]
Activity [6]: Not Active | Activity [7]: inactive | Activity [8]: inactive | Activity [9]: inactive | Activity [10]: inactive

C/C=C/C1OC2=C(C(=O)C[C@H](C)O2)C(=O)[C@@H]1O (some centres not stated) [TRICHODION]
Activity [6]: Not Active | Activity [7]: inactive | Activity [8]: inactive | Activity [9]: inactive | Activity [10]: inactive
